# TbHK1 inh = T. brucei hexokinase 1 inhibition; 0.11% of 220,000 active; inhibition, % at 10 µM; recombinant TbHK1, G6PDH-coupled NADH A340;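 active means inhibition of 50% or more in the single-dose primary screen; inactive means inhibition below 50%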
# PGE2 EP2 inh = inhibitors of human EP2 prostaglandin E2 receptor; 0.52% of 260,000 active; P43116; C6 glioma cells expressing human EP2, cAMP TR-FRET; cells stimulated with saturating PGE2; inhibition, % at 25 µM;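 active means percent inhibition above 40 after rounding to a whole number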;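 further: rat C6 glioma host cells with rolipram phosphodiesterase inhibitor present; the protocol text gives 20 µM as final concentration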
# Target sequence (P43116 whole entry, looked up): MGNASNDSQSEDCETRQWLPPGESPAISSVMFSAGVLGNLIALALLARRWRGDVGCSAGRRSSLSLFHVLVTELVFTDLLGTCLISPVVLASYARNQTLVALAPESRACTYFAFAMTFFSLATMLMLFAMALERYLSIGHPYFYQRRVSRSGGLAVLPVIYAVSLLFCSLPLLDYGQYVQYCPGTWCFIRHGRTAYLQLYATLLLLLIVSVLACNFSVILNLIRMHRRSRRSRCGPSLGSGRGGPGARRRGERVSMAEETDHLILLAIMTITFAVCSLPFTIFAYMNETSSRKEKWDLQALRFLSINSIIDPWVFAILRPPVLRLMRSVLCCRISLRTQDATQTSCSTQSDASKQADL
# MT stabilizer = microtubule stabilization, imaging screen | AID 2205 | HeLa tubulin immunostaining HCS, 24 h; share of cells brighter than vehicle mean+2SD | 0.83% of 200,000 active | % tubulin-high responders, % at 10 µM;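 active means plate Z-score above 3 for both tubulin-high and condensed-nucleus cell shares, with cell loss under 80%, at 10 µM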;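 further: anti alpha tubulin signal scored within the nucleus-defined area of each cell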
# bCat nuc transl = modulators of beta-catenin nuclear translocation; HeLa beta-catenin nuclear translocation, immunofluorescence imaging; nuclear translocation activity, % at 5 µM; 0.3% of 190,000 active;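 active means nuclear translocation activity above 50% at 5 µM, with a well cell count of 50 or more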;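 further: per-cell ratio of nuclear to cytoplasmic median beta-catenin stain intensity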
#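 Test system: human HeLa cells, endogenous beta-catenin. Times: 24 h compound exposure, 37°C. Measured by: beta-catenin immunofluorescence imaging with DAPI.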
# EP2 mod = modulates human prostaglandin E2 receptor EP2 signaling; P43116; EP2-expressing cells, cAMP HTRF FRET, PGE2 co-stimulation; induction, % at 25 µM; 0.83% of 260,000 active; AID 940;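 active means compounds whose cAMP rise, as percent of the full-agonist control response, exceeds 60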;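 further: rat C6 glioma line stably carrying human EP2 under a CMV promoter; the protocol text gives 20 µM as final concentration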
# HMGR II inh = blocks class II HMG-CoA reductase of Enterococcus faecalis. purified E. faecalis HMGR, NADPH absorbance 340 nm kinetic. inhibition, % at 10 µM. 0.41% of 190,000 active. AID 1066;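 active means inhibition above a set limit, the median over all tested compounds plus 3 SD, cut at about 9.5% in these data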;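 further: enzyme runs in reverse so mevalonate oxidation gives rising NADPH absorbance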
# Hits are given with their value; n = inactive; x = no result given; ! = a repeat was not active. The list is not random: actives were taken first. Their share in the collection is about 2.4%.
SMILES,TbHK1 inh,PGE2 EP2 inh,MT stabilizer,bCat nuc transl,EP2 mod,HMGR II inh
C=C1C(=O)[C@@]23[C@H](O)C[C@@H]4C(C)(C)CC[C@H](O)[C@@]4(C)[C@@H]2CC[C@@H]1[C@H]3O,n,n,25,x,n,n
COc1ccc(/C=C/C(=O)Nc2nccs2)cc1Br,x,n,x,x,n,x
O=C(N/N=C/C=C/c1ccccc1)c1n[nH]c2c1CCC2,n,x,25,176,n,n
Cc1ccc(NN2C(=O)C=C(c3ccccc3)C2=O)cc1,n,48,n,n,n,n
CCC(CC)C(=O)Nc1nnc(SCC(=O)N2C(C)CCCC2C)s1 (stereo not given),x,n,x,x,n,x
CC(C)(C)NC(=O)C(c1ccccn1)N(Cc1ccc(F)cc1)C(=O)c1csnn1 (stereo not given),x,n,x,x,n,x
CCn1c2ccccc2c2cc(NC(=O)CSc3nnc(-c4ccccc4)o3)ccc21,n,n,16,n,n,n
COc1ccccc1-c1noc(-c2cc(OC)c(OC)c(OC)c2)n1,n,n,n,n,n,n
O=C(COc1ccc2ccccc2c1)NNC(=O)Cc1cccc2ccccc12,n,n,n,n,n,n
Cc1nnc(SCC(=O)N2CC(=O)Nc3ccccc32)n1C,n,n,n,x,n,n
Cc1cc(C)cc(Oc2nc(C(F)(F)F)nc3ccccc23)c1,n,n,n,n,60.6,n
O=C(CSc1ncnc2c1oc1ccccc12)Nc1ccc2c(c1)OCCO2,n,n,n,x,n,n
COc1cccc(Cn2c3cc(C)sc3c3cnn(Cc4ccncc4)c(=O)c32)c1,x,x,x,x,n,x
N#Cc1ccc(OC(=O)c2ccc(N=C(N)N)cc2)cc1,x,75,x,x,n,x
O=C(N/N=C/c1ccc(Br)cc1)c1ccccc1-n1cccc1,n,n,46.9,n,n,n
CCCc1[nH]n(-c2ccc(F)cc2)c(=O)c1C=NCC1CCCO1 (stereo not given),n,n,n,n,n,n
CC(C)(C)NC(=O)C1CC(c2ccc(Cl)c(Cl)c2)=NO1 (stereo not given),x,n,x,x,n,x
COc1ccccc1-n1c(SCC(=O)N2CCOCC2)nnc1-c1ccncc1,x,n,x,x,n,x
O=C(N/N=C/c1ccc2c(c1)OCO2)c1ccc2c(c1)OCCO2,n,n,12.4,x,n,n
O=C(Nc1ccc2c(c1)C(=O)N(CC1CCCO1)C2=O)c1ccccc1Br (stereo not given),n,n,n,n,n,12
CCc1nn(CC(=O)NCc2ccncc2)c(=O)c2cc3ccsc3n12,x,x,x,x,n,x
CCc1c(C)sc2nc(C(C)C)n3c(=O)n(CC(=O)N(C)C)nc3c12,x,x,x,x,n,x
CCCC(=NCCc1c(C)[nH]c2ccccc12)C1=C(O)CC(c2ccccc2)CC1=O (stereo not given),n,n,25.7,131.9,n,n
Cc1occc1-c1nnc(SCC(=O)N2CCCCC2)o1,n,n,n,n,n,13
Cc1ccc(C)c(-n2c(SCC(=O)Nc3nccs3)nnc2-c2ccccn2)c1,x,n,x,x,n,x
SMILES,TbHK1 inh,PGE2 EP2 inh,MT stabilizer,bCat nuc transl,EP2 mod,HMGR II inh
CCn1c2cc(C)sc2c2cnn(CC(=O)Nc3ccccc3-c3ccccc3)c(=O)c21,x,x,x,x,n,x
Nc1cccc(Oc2ccc([N+](=O)[O-])cc2)c1,n,n,n,n,n,10
Cc1ccc2[nH]c(=O)c(CN(CCCO)S(=O)(=O)c3ccc(C(C)(C)C)cc3)cc2c1,x,n,x,x,n,x
CC1=NNC(=O)/C1=C\c1cn(-c2ccccc2)nc1-c1ccc(F)cc1,n,n,22,n,n,n
O=C(Nc1cccn(Cc2c(F)cccc2Cl)c1=O)NC1CCCCC1,n,n,16.9,n,n,n
CCC(=O)N(Cc1cc2cc(C)c(C)cc2n2nnnc12)CC1CCCO1 (stereo not given),x,n,x,x,n,x
O=C(O)/C=C/c1cccc(NC(=O)c2ccccc2)c1,n,n,x,n,93,x
Cc1ccc(N/C(N)=N/c2nc3c(c(=O)[nH]2)CCCC3)c(C)c1,n,n,20,n,n,n
CNc1nc2ccccc2o1,x,n,x,x,n,x
C=CCNC(=O)c1c(NC(=O)c2ccc(OC)c(OC)c2)sc2c1CCCC2,x,n,x,x,66,x
CCn1c2ccccc2c2cc(NC(=O)c3cc(OC)c(OC)c(OC)c3)ccc21,n,n,23,n,n,n
COc1cc(C(=O)NCCOc2cc(C)cc(C)c2)c(Br)c(OC)c1OC,n,n,44.2,n,n,n
Cc1ccc(N(CC(=O)NCc2ccccn2)S(C)(=O)=O)cc1C,x,n,x,x,n,x
c1ccc(CNC2=NCCC2)nc1,n,n,n,n,n,n
Cc1ccc(N(C(C)C(=O)N2CCOCC2)S(C)(=O)=O)cc1 (stereo not given),x,n,x,x,n,x
CN(c1ccccc1)S(=O)(=O)c1ccc(Cl)c(C(=O)Nc2ccc(-c3nc4ccccc4[nH]3)cc2)c1,n,n,17,n,n,n
COC(=O)CSc1nc2ccc(NC(=O)CSc3nnnn3Cc3ccccc3)cc2s1,n,48,n,n,n,n
O=C1c2ccccc2C(=O)c2c(Nc3cc4c5c(ccc6c7ccc8c9c(cc(Nc%10cccc%11c%10C(=O)c%10ccccc%10C%11=O)c(c3c56)c97)-c3ccccc3C8=O)C(=O)c3ccccc3-4)cccc21,x,44,x,x,n,x
CN(C)c1ccc(/C=C2\C(=O)Nc3ccccc32)cc1,x,n,x,x,n,x
COc1ccccc1-c1ccc(=O)n(CC(=O)NC2CCCCC2)n1,x,n,x,x,n,x
CCOCCCNC(=O)c1ccc2c(c1)N=C(CC)c1cc(Br)ccc1S2,n,n,n,52,n,n
N#CC[N+]1(Cc2ccccn2)CCCC1,x,42,x,x,n,x
CCOC(=O)c1sc(NC(=O)CSc2nccc(=O)[nH]2)nc1C,x,n,x,x,n,x
C/C(=N\NC(=O)CC1N=C(Cc2ccccc2)NNC1=O)c1ccc(Cl)cc1Cl (stereo not given),n,n,22,n,n,n
COc1cc(C2Nc3c(ccc(Cl)c3Cl)C3C=CCC32)cc(OC)c1OC (stereo not given),x,n,x,x,n,x
SMILES,TbHK1 inh,PGE2 EP2 inh,MT stabilizer,bCat nuc transl,EP2 mod,HMGR II inh
CCCC(=O)N(CCC)c1nnc(-c2ccccc2C)s1,x,n,x,x,n,x
COc1ccccc1S(=O)(=O)Cc1ccc(C(=O)NCCN2CCCCCC2)o1,n,n,n,n,n,10
N#Cc1c(Cl)c(Cl)c2nnc(-c3ccc(Br)cc3)n2c1Cl,n,118.1,n,n,n,n
COc1ccc(-c2nc(-c3cccc(C)c3)nc(N3CCN(C)CC3)c2C#N)cc1,n,n,39.2,n,n,n
COc1cc(/C=N/N=C(N)N)ccc1OCc1ccc(Cl)cc1,n,n,67,n,n,n
O=C(c1cccc(F)c1)N1CCN(c2cccc(Cl)c2)CC1,n,n,21.5,x,n,n
COc1ccc(CC(=O)N2CCC(c3ccnc4nc(C(F)(F)F)nn34)CC2)cc1,x,x,x,x,n,x
COc1ccc(S(=O)(=O)Nc2cccc(/C=C/C(=O)O)c2)cc1,n,n,n,n,n,n

# Source: PubChem BioAssay
